Test [1] concerns Saccharomyces cerevisiae. Kind of test: Antifungal activity against Saccharomyces cerevisiae ATCC 9763 after 48 hrs by bromocresol green dye based assay. It counts as functional. The note with it: ATCC 9763, 48 h. The method in brief: (§1)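 S. cerevisiae grown 24 h in 1% malt extract broth, 250 rpm, 24 °C, diluted to 0.03 absorbance unit per mL. Inoculated onto compound in malt extract agar with bromocresol green (50 μg/mL). 2-fold series from 100 to 0.05 μg/mL in 1% DMSO. Incubated at 24 °C for 48 h. MIC read visually by blue-to-yellow colour change.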

Test [2] concerns Tritrichomonas suis. Nature of the test: Antiprotozoal activity against Tritrichomonas foetus KV1. In kind it is functional. The method in brief:
(§2)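 Trophozoites seeded at 4 × 10^4 cells/mL in medium containing tryptone, yeast extract, glucose, L-cysteine, phosphates, ascorbic acid, FeSO4 and 10% newborn calf serum. Compound range 100 to 0.05 μg/mL in 1% DMSO. Plates held anaerobically at 37 °C.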

In test [3] the test system is Bacillus spizizenii. Nature of the test: Antibacterial activity against Bacillus subtilis ATCC 6633 after 48 hrs by resazurin dye based assay. In kind it is functional. Conditions: for MIC: ATCC 6633, 48 h. The method in brief:
(§3)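 Bacteria pre-grown 24 h in nutrient broth at 28 °C, 100−250 rpm, diluted to 0.01 absorbance unit per mL. Inoculated into wells of compound dispersed in nutrient agar with resazurin (12.5 μg/mL). Test range 100 to 0.05 μg/mL (2-fold dilutions, 1% DMSO). Incubated 48 h at 28 °C. MIC read visually by blue-to-pink colour change.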
Background: Alamar Blue is a resazurin reagent that responds to reducing activity.

Test [4] relates to Escherichia coli. Kind of test: Antibacterial activity against Escherichia coli ATCC 25922 after 48 hrs by resazurin dye based assay. It counts as functional, organism-based. The method in brief: as §3
The subject of test [5] is Candida albicans. Kind of test: Antifungal activity against Candida albicans ATCC 10231 after 48 hrs by bromocresol green dye based assay. It counts as functional, organism-based. The method in brief: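 C. albicans grown 24 h in 1% malt extract broth, 250 rpm, 24 °C, diluted to 0.005 absorbance unit per mL. Inoculated onto compound in malt extract agar with bromocresol green (50 μg/mL). Test range 100 to 0.05 μg/mL in 1% DMSO. Incubated 24 °C, 48 h. MIC read visually by blue-to-yellow colour change.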

For test [6], the species on record is Mus musculus. Kind of test: (§4) Cytotoxicity against mouse NS1 cells after 48 hrs by resazurin dye based assay. It counts as functional. The method in brief:
(§5)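 NS-1 myeloma cells seeded at 50 000 cells/mL in DMEM + 10% FBS + 1% penicillin/streptomycin, 37 °C, 5% CO2. Compound range 100 to 0.05 μg/mL (2-fold dilutions, 1% DMSO). Resazurin (250 μg/mL, 10 μL) added at 48 h, then incubated a further 48 h. MIC end point read visually.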

The subject of test [7] is Saccharomyces cerevisiae. Nature of the test: Antifungal activity against Saccharomyces cerevisiae ATCC 9763 up to 100 ug/ml 48 hrs by bromocresol green dye based assay. It counts as functional, organism-based. The method in brief: as §1
Test [8] deals with Bacillus spizizenii. Nature of the test: Antibacterial activity against Bacillus subtilis ATCC 6633 up to 100 ug/ml 48 hrs by resazurin dye based assay. It counts as functional, organism-based. The method in brief: as §3
Test [9] is filed under the species Mus musculus. Nature of the test: Cytotoxicity against mouse NS1 cells up to 100 ug/ml 48 hrs by resazurin dye based assay. It counts as functional, cell-based. The method in brief: as §5
Test [10] can be described thus: as §4. In kind it is functional. The method in brief: as §5
Test [11] concerns Tritrichomonas suis. Kind of test: Antiprotozoal activity against Tritrichomonas foetus KV1 up to 100 ug/ml. It counts as functional, organism-based. The method in brief:
as §2

Values after ≈ are worked out from the molar mass of the structure shown. Active and inactive are the calls of the source. The rule behind the calls is not given here.

Regarding `Clc1ccccc1C(c1ccccc1)(c1ccccc1)n1ccnc1` [CLOTRIMAZOLE], in test [1], the MIC came out at 0.2 µg/mL (≈ 0.58 µM).
With `COc1cc(O)c2c(c1C)[C@H](C)[C@](O)(CO)OC2=O`, the result in test [2], in test [3], in test [4], in [5] and in test [6] was inactive.
The compound `CC1(C)S[C@@H]2[C@H](NC(=O)[C@H](N)c3ccccc3)C(=O)N2[C@H]1C(=O)O` [AMPICILLIN] had an MIC in test [3] of 0.4 µg/mL (≈ 1.14 µM).
As for `COc1cc(O)cc2c1C(=O)c1c(O)cc(C)cc1C2=O` [QUESTIN], the outcome in test [7], in test [8], in [4], in [5] and in [9] was inactive. Moreover, the MIC in test [2] came out at 12.5 µg/mL (≈ 44 µM).
`COc1cc(O)c2c(c1C)[C@H](C)[C@](O)(C[S+](C)[O-])OC2=O` (some centres not stated): the result in test [2], in [3], in test [4], in test [5] and in test [6] was inactive.
For `Cc1c(O)cc(O)c2c1[C@H](C)[C@](O)(CO)OC2=O`, the outcome in test [2], in test [3], in test [4], in [5] and in test [6] was inactive.
Take `COc1cc(O)c2c(c1C)[C@H](C)[C@](O)(CSCC(O)C(=O)O)OC2=O` (some centres not stated): the result in test [2], in test [3], in test [4], in test [5] and in test [6] was inactive.
With `COc1cc(O)c2c(c1C)[C@H](C)[C@](O)(COC(=O)c1c(O)cc(O)c(C)c1C)OC2=O`, the MIC in test [3] turned out to be 50 µg/mL (≈ 116 µM); in test [10], 100 µg/mL (≈ 231 µM). Further, the result in test [4], in [5] and in test [11] was inactive.
In turn, `COC(=O)Nc1nc2cc(C(=O)c3ccccc3)ccc2[nH]1` [MEBENDAZOLE] gave an MIC in [2] of 1.6 µg/mL (≈ 5.42 µM).
In test [10], `O=c1[nH]cc(F)c(=O)[nH]1` [FLUOROURACIL] yielded an MIC of 0.8 µg/mL (≈ 6.15 µM).
Consider `COc1cc(O)c2c(c1C)[C@](C)(O)[C@H](C)OC2=O`, for which the outcome in test [2], in test [3], in test [4], in test [5] and in test [6] was inactive.
`COc1cc(O)c2c(c1C)[C@H](C)[C@](O)(COC(=O)c1c(C)cc3c(c1O)C(=O)c1c(O)cc(O)cc1C3=O)OC2=O`: the outcome in test [7], in test [4] and in test [5] was inactive. Also, the values for the MIC in test [2], in test [3] and in test [10] were 12.5 µg/mL (≈ 22.1 µM), 25 µg/mL (≈ 44.3 µM) and 100 µg/mL (≈ 177 µM), respectively.
`COc1cc(O)c2c(c1C)[C@H](C)[C@](O)(COC(=O)c1c(C)c(C)c(O)c(C)c1O)OC2=O`: the MIC in test [2] was found to be 50 µg/mL (≈ 112 µM); in [3] it was 25 µg/mL (≈ 56 µM); in test [1], 50 µg/mL (≈ 112 µM); in test [10] it was 100 µg/mL (≈ 224 µM). Also, the result in [4] and in test [5] was inactive.
With `COc1cc(OC)c2c(c1C)[C@](C)(O)[C@H](C)OC2=O`, the result in [2], in test [3], in test [4], in test [5] and in test [6] was inactive.
With `COc1cc(O)c2c(c1C)[C@H](C)[C@H](CO)OC2=O`, the result in [2], in test [3], in test [4], in test [5] and in [6] was inactive.

The values are drawn from ChEMBL document CHEMBL4145622, “Banksialactones and Banksiamarins: Isochromanones and Isocoumarins from an Australian Fungus, Aspergillus banksianus” (2018).
